According to the array DNA melting data of Ke et al. (doi:10.1101/2024.01.08.574731):

What was measured:
[1] = folding enthalpy; higher = less favourable; fluorescence melt of hairpins on a sequencing array, two-state fit; settings: sodium 0.088 M
Method in brief: (§1)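 With Cy3 and quencher oligos annealed, library hairpins on a sequenced MiSeq flow cell were imaged for Cy3 fluorescence in 50 mM Na-HEPES pH 8.0, 25 mM NaCl, in 2.5 °C steps up to 60 °C. Melting temperature and folding enthalpy were derived from bootstrapped two-state fits of signals normalised to pre-quench Cy3 and to control constructs. Four replicates were combined by inverse variance, with fitted temperatures raised by 9.35 °C to match UV melts.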

[2] = melting temperature; fluorescence melt of hairpins on a sequencing array, two-state fit, raised by 9.35 °C to match UV melts; settings: sodium 0.088 M
Method in brief: as §1

Sequence	folding enthalpy [1] [kcal/mol]	Tm [2] [°C]
GATACCGAAAGGTGTATC ((((((....)))..)))	-14.8	35.9
GTCCAGCGAAAGCTGAC (((.(((....))))))	-11.4	46.4
GTGAAGGGAAACCTTTAC ((.((((....)))).))	-25.3	39.6
GTCCCGGGAAACCGAGAC (((.(((....))).)))	-25.8	46.3
GATCACGTCCGTGATC ((((((....))))))	-41.6	61.1
GATCAGATTACTGATC ((((((....))))))	-30.3	50
GCCATGCGAAAGCCCGGC (((..((....))..)))	-22.9	43.1
GATCCGTATTCGGATC ((((((....))))))	-39.5	58.7
GGGTACGAAAGTATGCCC ((((((....)))..)))	-16	37.3
GTTCTCGGAAACGAGAAC (((((((....)))))))	-34.5	65.7
GTTTGTACGAAAGTAAAC (((..(((....))))))	-24.3	32.8
GCTCGTGGAAACACGGGC ((.((((....)))).))	-37.1	62.2
GAGTCCGAAAGGAACTC ((((((....))).)))	-27.7	50.7
GAGATACCGAAAGGTCTC (((..(((....))))))	-15.6	34.3
GCCTAGCGAAAGCGCGGC (((..((....))..)))	-18.5	61.9
CGTTCCGGAAACGGACG (((.(((....))))))	-30.8	49.9
GGAGTCGAAAGACTTTCC ((((((....)))..)))	-11.1	34
GGAGGTTCGAAAGAATCC (((..(((....))))))	-14.4	28.9
GTAATGGCGAAAGCCTAC (((..(((....))))))	-7.82	31.3
GACCTGGGAAACTAGGTC (((((.(....).)))))	-42.5	50.1
GATCGATACTCGATC ((((((...))))))	-41.3	51.3
GATCCGTCAACGGATC ((((((....))))))	-35.9	62
GATAATGGAAACATTATC (((((((....)))))))	-43.9	48.4

Sequence	folding enthalpy [1] [kcal/mol]	Tm [2] [°C]
GCGAACGGAAACGTTCAC (.(((((....))))).)	-14.4	46.1
GTGCAAGAAATTGCAC ((((((....))))))	-36.2	56.6
GCCTCCGAAAGGAAGGGC ((((((....)))..)))	-22.3	50.2
GGACTCGAAAGAGCATCC ((((((....)))..)))	-9.49	24.9
GGGGACACGAAAGTGCCC (((..(((....))))))	-20.5	55.5
GACGATGCGAAAGCAGTC (((..(((....))))))	-16.9	44
GATCATCAGTATGATC ((((((....))))))	-29.4	45.8
GCGAGCTATCGC ((((....))))	-24.2	60.8
GATCTGAATTCAGATC ((((((....))))))	-41.6	50.2
GATCAATTATTGATC ((((((...))))))	-29.3	43.8
GCCGCGCGAAAGCGCAGC ((.((((....)))).))	-15.2	64
GCGTTTAAACGC ((((....))))	-29.4	54.7
GACATTGGAAACAATGCC (.(((((....))))).)	-21.5	38.1
GCCAAAACGAAAGTTGGC (((..(((....))))))	-30.7	51.4
GATCCCATGCGGGATC ((((((....))))))	-34	60.6
GGATCCGGAAACGAATCC ((((.((....)).))))	-29	41.8
GAAGGCGAAAGCCGGTTC ((((((....)))..)))	-9.54	43.4
GCAGCCGAAAGGCCTTGC ((((((....)))..)))	-10.6	35.7
GGAGTGCGAAAGCATCC (((.(((....))))))	-17.1	48.2
GCCATGGGAAACCACAGC ((..(((....)))..))	-12.7	26.9
GTTCTCGAAAGAGTCAAC ((((((....)))..)))	-10.2	23.2
GGTCTGGGAAACCAGGCC ((.((((....)))).))	-47.6	56.9
GATCCACCCTTGGATC ((((((....))))))	-34.8	50.4

Sequence	folding enthalpy [1] [kcal/mol]	Tm [2] [°C]
GAATAAGAAATTATTC ((((((....))))))	-10.4	31.9
GCGTTCGAAAGAATTCGC ((((((....)))..)))	-26.6	36.2
GCGTTGCCGAAAGGCCGC (((..(((....))))))	-16.6	55.6
GCAGTCGGAAACGACCAC (..((((....))))..)	-8.16	32
GTTAGCGAAAGCTGTAAC ((((((....)))..)))	-9.81	31.6
GTTGATCGAAAGATTAAC (((.(((....))).)))	-30.6	44.8
GATCGTGCGCACGATC ((((((....))))))	-51.2	64.6
GCTGTCCGAAAGGAAGC (((.(((....))))))	-23.9	49.1
GCATGTGGAAACACATAC (.(((((....))))).)	-14.9	38.6
GTAAGTGGAAACACTCAC ((.((((....)))).))	-15.4	32.7
GCTCGCGGAAACGCAAGC (((.(((....))).)))	-28.7	49.8
CGGCGTCGGAAACGACCG (((..(((....))))))	-13.8	47.4
GTAGGCGGAAACACCTAC (((((.(....).)))))	-25.8	44.5
GGGACACGAAAGTGCCC (((.(((....))))))	-24.1	60.9
GATCCGTAACCGGATC ((((((....))))))	-39.2	55.7
GCCCAGGGAAACCTGGAC (.(((((....))))).)	-13.4	49.4
GTAGAGGGAAACCCCTAC ((((.((....)).))))	-20.4	39.2
GTGTGGGGAAACCCGCAC (((.(((....))).)))	-35.3	59.7
GCGGTTGCCCGC ((((....))))	-14.9	62
GGCGAAGGAAACTCCGCC ((((.((....)).))))	-34.4	51.1
GGTAGCACGAAAGTGACC (((..(((....))))))	-13.9	32.2
GCTCTCCCGAAAGGGAGC (((..(((....))))))	-7.28	33
GTTGTGTCGAAAGACAAC (((..(((....))))))	-24.9	51.1

Sequence	folding enthalpy [1] [kcal/mol]	Tm [2] [°C]
GCGGGCGAAAGCCAACGC ((((((....)))..)))	-22.4	65.3
GCAGACGAAAGTCCTTGC ((((((....)))..)))	-12.3	32.5
GGGACGGGAAACCGTCTC (.(((((....))))).)	-20.2	56.5
GCCGGCTCGAAAGAGGGC (((..(((....))))))	-19.2	46.9
GTATAGGGAAACTTATAC (((((.(....).)))))	-14.2	27.7
GCGCAGGGAAACCCGCAC (.((.((....)).)).)	-17	37
GTGCATTCGAAAGAACAC (((..(((....))))))	-7.63	23.8
GTTGGGGGAAACCTCAGC (.((.((....)).)).)	-17.4	31
GTCGATGGAAACACCGAC ((((.((....)).))))	-38	47.2
GCTCCGCGAAAGCGCAGC (((.(((....))).)))	-29.8	45.5
GCGTGCGAACGC ((((....))))	-18.2	69
GCCTTGGGAAACTAGGGC (((.(.(....).).)))	-30.1	36.5
GGGTGCGGAAACGCATCC ((.((((....)))).))	-29.8	64.7
AGTAGGAAACTACT (((((....)))))	-16.9	33.2
GATCGTTACACGATC ((((((...))))))	-36.1	58.4
GAACTGAAAAGTTC (((((....)))))	-24.3	46.6
GAAAGACGAAAGTCATTC (((.(((....))).)))	-21.1	38.2
GATCCTCCTAAGGATC ((((((....))))))	-37.5	53.4
GAATAGCGAAAGCTGTTC (((.(((....))).)))	-39.9	51.5
GCGAACCGAAAGGTACGC (((.(((....))).)))	-45.7	64.3
GTCTTAGGAAACTGAGAC ((((.((....)).))))	-30.7	40.9
GATCGCCTGTGCGATC ((((((....))))))	-36.7	66.8
GATTGCGGAAACGTAATC ((((.((....)).))))	-38.8	47.6
